# Measured values from ChEMBL document CHEMBL1153566, “5-Benzylidene-hydantoins: synthesis and antiproliferative activity on A549 lung cancer cell line” (Eur J Med Chem, 2009).
# Active and inactive are the calls of the source. No cut-off for these calls is given here.
# Experiments:
# [1] = tested on: A549; assay: Antiproliferative activity against human A549 cells at 20 uM after 72 hrs by trypan blue exclusion method; type: functional; conditions: A549, 72 h
# [2] = tested on: A549; assay: Induction of p53 protein expression in human A549 cells at 20 uM after 48 hrs by Western blot relative to untreated control; type: functional
# How it was run: (§1)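 A549 cells (RPMI 1640, 2 mM glutamine, 10% FBS, 37 °C, 5% CO2) treated with compound; lysate proteins (50 µg) run on 5–15% SDS–PAGE, blotted to nitrocellulose, probed with mouse anti-human p53 (DO1) and anti-GAPDH monoclonals, then HRP secondary. p53 level given as fold increase over control; mean ± SD of three independent experiments, one-tailed Student's t-test.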
# [3] = tested on: A549; assay: Induction of p53 protein expression in human A549 cells at 20 uM after 72 hrs by Western blot relative to untreated control; type: functional; how it was run: as §1
# [4] = tested on: A549; assay: Induction of p53 protein expression in human A549 cells at 10 uM after 48 hrs by Western blot relative to untreated control; type: functional; how it was run: as §1
# [5] = tested on: A549; assay: Induction of p53 protein expression in human A549 cells at 10 uM after 72 hrs by Western blot relative to untreated control; type: functional; how it was run: as §1
# [6] = target: Epidermal growth factor receptor (Homo sapiens, UniProt P00533); assay: Inhibition of EGFR autophosphorylation in human A549 cells
# [7] = tested on: A549; assay: Induction of DNA damage in human A549 cells; type: functional, cell-based
# [8] = tested on: A549; assay: Cell cycle arrest in human A549 cells assessed as accumulation at S phase; type: functional, cell-based
# Sequence of Epidermal growth factor receptor (P00533 whole entry): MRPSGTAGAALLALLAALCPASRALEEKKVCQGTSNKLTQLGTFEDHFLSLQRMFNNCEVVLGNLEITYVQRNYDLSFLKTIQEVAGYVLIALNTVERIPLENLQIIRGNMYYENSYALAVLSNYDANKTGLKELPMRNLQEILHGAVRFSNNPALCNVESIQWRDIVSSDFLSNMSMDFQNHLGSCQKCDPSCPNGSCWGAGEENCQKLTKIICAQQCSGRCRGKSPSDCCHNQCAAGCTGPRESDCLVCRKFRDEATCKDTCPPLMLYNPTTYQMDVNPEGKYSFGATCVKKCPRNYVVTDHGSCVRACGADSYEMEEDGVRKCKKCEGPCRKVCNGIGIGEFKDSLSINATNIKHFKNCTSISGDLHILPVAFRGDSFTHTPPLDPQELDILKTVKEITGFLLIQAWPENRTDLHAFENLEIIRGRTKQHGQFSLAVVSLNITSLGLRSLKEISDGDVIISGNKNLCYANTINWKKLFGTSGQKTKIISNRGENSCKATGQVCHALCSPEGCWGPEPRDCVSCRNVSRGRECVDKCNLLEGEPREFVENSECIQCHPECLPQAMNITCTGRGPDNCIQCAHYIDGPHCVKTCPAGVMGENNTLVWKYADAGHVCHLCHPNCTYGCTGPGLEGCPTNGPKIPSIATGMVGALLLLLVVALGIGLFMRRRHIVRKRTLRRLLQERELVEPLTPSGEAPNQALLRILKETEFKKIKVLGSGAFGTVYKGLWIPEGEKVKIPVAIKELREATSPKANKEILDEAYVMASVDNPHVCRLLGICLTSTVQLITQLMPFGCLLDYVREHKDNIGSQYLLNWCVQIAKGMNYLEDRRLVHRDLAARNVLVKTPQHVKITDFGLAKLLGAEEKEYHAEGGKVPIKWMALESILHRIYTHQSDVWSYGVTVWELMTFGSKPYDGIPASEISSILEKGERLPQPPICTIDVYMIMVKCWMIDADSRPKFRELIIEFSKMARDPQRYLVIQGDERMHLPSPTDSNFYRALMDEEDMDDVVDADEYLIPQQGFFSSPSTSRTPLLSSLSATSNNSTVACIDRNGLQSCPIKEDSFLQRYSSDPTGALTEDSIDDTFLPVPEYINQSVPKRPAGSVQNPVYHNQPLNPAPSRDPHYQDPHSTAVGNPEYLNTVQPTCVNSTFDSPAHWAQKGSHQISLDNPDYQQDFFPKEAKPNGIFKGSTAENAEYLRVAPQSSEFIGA
SMILES,inhibition at 20 µM [1] [%],fold change (FC) [2],also measured
CCCCN1C(=O)NC(=O)/C1=C/c1ccc(Cl)cc1,26,–,–
O=C1NC(=O)N(CCc2ccccc2)/C1=C/c1ccccc1,9.4,1.2,–
O=C1NC(=O)N(Cc2ccccc2)/C1=C/c1ccc(O)cc1,41,1.8,–
O=C1NC(=O)N(CCc2cccc(Cl)c2)/C1=C\c1ccccc1,49,1.5,fold change (FC) [3]: 2.2; fold change (FC) [4]: 0.7; fold change (FC) [5]: 1.1
O=C1NC(=O)N(CCc2ccccc2)/C1=C\c1cccc(O)c1,40,1.1,–
O=C1NC(=O)N(Cc2ccccc2)/C1=C\c1ccc(O)cc1,32,2,–
CCCCN1C(=O)NC(=O)/C1=C\c1ccc(Cl)cc1,29,–,–
O=C1NC(=O)N(CCc2ccccc2)/C1=C/c1ccc(O)cc1,53,2.3,fold change (FC) [3]: 3.2; fold change (FC) [4]: 1; fold change (FC) [5]: 1.4; IC50 [6]: 19 µM; Activity [7]: Active; Activity [8]: Active
CCCCN1C(=O)NC(=O)/C1=C\c1ccccc1,6.8,–,–
O=C1NC(=O)N(CCc2ccccc2)/C1=C/c1cccc(O)c1,28,0.9,–
CN1C(=O)/C(=C\c2ccccc2)N(CCc2ccccc2)C1=O,31,1,–
CN1C(=O)NC(=O)/C1=C\c1ccccc1,5.7,1.1,–
O=C1NC(=O)N(c2ccccc2)/C1=C/c1ccccc1,18,–,–
O=C1NC(=O)N(CCc2ccccc2)/C1=C\c1ccc(O)cc1,44,1.5,fold change (FC) [3]: 2.7; fold change (FC) [4]: 0.9; fold change (FC) [5]: 1.7
O=C1NC(=O)N(CCc2cccc(Cl)c2)/C1=C/c1ccccc1,10,–,–
O=C1NC(=O)N(Cc2ccccc2)/C1=C/c1ccccc1,2.9,–,–
CCCCN1C(=O)NC(=O)/C1=C/c1ccccc1,18,–,–
CN1C(=O)/C(=C/c2ccccc2)N(CCc2ccccc2)C1=O,45,1,–
CC(=O)Nc1ccc(/C=C2\C(=O)NC(=O)N2CCc2ccccc2)cc1,39,1.7,–
CCCCCCN1C(=O)NC(=O)/C1=C/c1ccccc1,0,–,–
O=C1NC(=O)N(CCc2ccccc2)[C@@H]1Cc1ccccc1,7.2,1,–
CN1C(=O)NC(=O)/C1=C/c1ccccc1,16,1,–
O=C1NC(=O)N(CCc2ccccc2)/C1=C\c1ccccc1,42,1.3,–
O=C1NC(=O)N(CCc2ccccc2)/C1=C/c1cccc(Cl)c1,35,–,–
CC(=O)Nc1ccc(/C=C2/C(=O)NC(=O)N2CCc2ccccc2)cc1,32,–,–
CCCCCCN1C(=O)NC(=O)/C1=C\c1ccccc1,14,–,–
O=C1NC(=O)N(Cc2ccccc2)/C1=C\c1ccccc1,42,1.7,fold change (FC) [3]: 2.6; fold change (FC) [4]: 1.1; fold change (FC) [5]: 1.8
COc1ccc(/C=C2\C(=O)NC(=O)N2CCc2ccccc2)cc1,35,1,–
O=C1NC(=O)N(c2ccccc2)/C1=C\c1ccccc1,26,–,–
O=C1NC(=O)N(CCc2ccccc2)/C1=C\c1cccc(Cl)c1,43,1.2,fold change (FC) [3]: 1.9; fold change (FC) [4]: 0.9; fold change (FC) [5]: 1.4
